Our source for the Activity, inhibition and IC50 values is ChEMBL document CHEMBL1811919, “Effects of β-glucosidase hydrolyzed products of harpagide and harpagoside on cyclooxygenase-2 (COX-2) in vitro” (Bioorg Med Chem, 2011).

The subject of data set [1] is RAW264.7. Briefly: Cytotoxicity against mouse RAW264.7 cells at 2.5 to 100 uM after 18 hrs by MTT assay. Format: cell-based. Conditions: raw264.7, 18 h. The procedure, abridged:
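RAW 264.7 murine macrophages in 96-well plates co-incubated with compound or vehicle for 18 h. MTT added to […] final, then 4 h further incubation with DMSO; formazan read at 570 nm. Toxic if MTT metabolism more than 20% below control.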

For data set [2], the target named is T1, Prostaglandin G/H synthase 1 (Ovis aries) (UniProt P05979).
T1 sequence (whole entry): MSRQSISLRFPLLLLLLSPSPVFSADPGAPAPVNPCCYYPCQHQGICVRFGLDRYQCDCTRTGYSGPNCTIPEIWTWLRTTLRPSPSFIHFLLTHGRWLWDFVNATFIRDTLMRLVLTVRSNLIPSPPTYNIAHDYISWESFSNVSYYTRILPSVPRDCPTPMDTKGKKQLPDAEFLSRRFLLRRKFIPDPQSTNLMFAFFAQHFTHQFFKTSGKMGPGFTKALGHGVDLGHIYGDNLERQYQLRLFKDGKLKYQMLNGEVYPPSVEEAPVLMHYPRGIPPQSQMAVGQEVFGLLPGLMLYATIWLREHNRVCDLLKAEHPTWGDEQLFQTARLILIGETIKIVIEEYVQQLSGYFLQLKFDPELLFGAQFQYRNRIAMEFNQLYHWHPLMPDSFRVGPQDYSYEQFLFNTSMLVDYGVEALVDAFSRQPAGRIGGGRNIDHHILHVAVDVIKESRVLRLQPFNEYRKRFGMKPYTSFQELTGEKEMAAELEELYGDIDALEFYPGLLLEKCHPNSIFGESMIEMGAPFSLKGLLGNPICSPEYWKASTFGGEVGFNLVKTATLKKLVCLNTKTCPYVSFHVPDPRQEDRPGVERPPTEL
The experiment in a line: Inhibition of ovine COX1 at 2.5 to 100 uM incubated for 10 mins by enzyme immunoassay. The procedure, abridged:
(§1)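 Screening kit assay. Ovine COX-1 or human recombinant COX-2 with heme in reaction buffer, incubated with compound or DMSO for 10 min. Arachidonic acid added from a 10 mM stock, reaction 2 min at 37 °C. Stopped with 1 M HCl, then saturated SnCl2 for 5 min at room temperature. Prostaglandins quantified by EIA. Background from inactivated enzyme; DMSO taken as 100% activity. Mean ± SEM, Dunnett's test.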

In data set [3] the target is T2, Prostaglandin G/H synthase 2 (Homo sapiens) (UniProt P35354).
T2 sequence (whole entry): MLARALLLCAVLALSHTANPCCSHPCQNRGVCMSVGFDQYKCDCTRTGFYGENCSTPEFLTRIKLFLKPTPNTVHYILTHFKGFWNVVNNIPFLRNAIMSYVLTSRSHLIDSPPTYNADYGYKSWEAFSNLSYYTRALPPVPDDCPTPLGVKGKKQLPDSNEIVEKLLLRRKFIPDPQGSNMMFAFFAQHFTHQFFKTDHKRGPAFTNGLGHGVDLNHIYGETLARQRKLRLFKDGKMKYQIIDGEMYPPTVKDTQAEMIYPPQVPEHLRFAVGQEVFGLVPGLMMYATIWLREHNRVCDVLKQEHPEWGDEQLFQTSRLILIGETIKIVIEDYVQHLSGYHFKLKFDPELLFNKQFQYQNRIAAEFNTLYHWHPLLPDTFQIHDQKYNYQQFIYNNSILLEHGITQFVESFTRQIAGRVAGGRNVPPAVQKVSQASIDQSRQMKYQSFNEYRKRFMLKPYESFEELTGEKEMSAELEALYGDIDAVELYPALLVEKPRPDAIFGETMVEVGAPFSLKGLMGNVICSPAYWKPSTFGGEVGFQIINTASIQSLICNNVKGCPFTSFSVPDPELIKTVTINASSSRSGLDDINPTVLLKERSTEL
Briefly: (§2) Inhibition of human recombinant COX2 incubated for 10 mins by enzyme immunoassay. The procedure, abridged:
as §1

The target in data set [4] is T3, Prostaglandin G/H synthase 2 (Homo sapiens, UniProt P35354).
T3 sequence (P35354 whole entry): T2 sequence (whole entry)
Described as §2. A digest of the protocol: as §1

For data set [5], the system named is RAW264.7. The experiment in a line: Effect on basal COX-2 mRNA expression in mouse RAW264.7 cells at 20 uM by RT-PCR. Type of data set: functional, cell-based.
The test system of data set [6] is RAW264.7. The experiment in a line: Effect on basal COX-2 mRNA expression in mouse RAW264.7 cells at 100 uM by RT-PCR. Format: functional, cell-based.
Data set [7] concerns RAW264.7. The experiment in a line: Inhibition of LPS-induced COX-2 mRNA expression in mouse RAW264.7 cells at 100 uM pre-incubated for 3 hrs before LPS challenge measured 24 hrs post LPS challenge by RT-PCR. Type of data set: functional. A digest of the protocol:
(§3)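 RAW 264.7 cells seeded at 2 × 10⁵ per well and grown to confluence, treated with compound or vehicle for 3 h, then stimulated with LPS 1 µg/ml for 24 h. Total RNA extracted; SYBR real-time RT-PCR, 40 cycles of 95 °C 15 s / 60 °C 1 min, samples in duplicate. Quantified by 2^-ΔΔCt, normalized to β-actin, fold change relative to untreated cells. TPCK 20 µM positive control.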

In data set [8] the test system is RAW264.7. Briefly: Inhibition of LPS-induced nitric oxide production in mouse RAW264.7 cells at 2.5 to 100 uM pre-incubated for 20 mins before LPS challenge measured 18 hrs post LPS challenge by Griess method. Type of data set: functional, cell-based. The procedure, abridged: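 RAW264.7 cells at 2 × 10⁵ per well pretreated with compound, aminoguanidine or vehicle for 20 min, then co-incubated with LPS 1 µg/ml for a further 18 h. Supernatant mixed with Griess reagent (1% sulfanilamide, 0.1% naphthylethylenediamine) for nitrite read-out.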
A general note: Nitrite, measured by Griess reagent, commonly stands in for NO production.

Data set [9] concerns RAW264.7. Briefly: Inhibition of LPS-induced TNFalpha production in mouse RAW264.7 cells at 2.5 to 100 uM pre-incubated for 30 mins before LPS challenge measured 6 hrs post LPS challenge by ELISA. Format: functional, cell-based. A digest of the protocol:
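RAW264.7 cells at 2 × 10⁵ per well pretreated with compound, dexamethasone or vehicle for 30 min, then co-incubated with LPS 100 ng/ml for a further 6 h before TNF-α measurement.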
On the technique in general: An ELISA detects its analyte on a solid surface through an enzyme-linked reagent.

Data set [10] concerns the target T1, Prostaglandin G/H synthase 1 (Ovis aries). Conditions: 50 uM.
The test system of data set [11] is RAW264.7. The experiment in a line: Inhibition of LPS-induced TNFalpha production in mouse RAW264.7 cells pre-incubated for 30 mins before LPS challenge measured 6 hrs post LPS challenge by ELISA. Format: functional, cell-based. A digest of the protocol: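 RAW264.7 macrophages at 2 × 10⁵ cells/well, pretreated with test compound, dexamethasone or vehicle for 30 min, then co-incubated with LPS (100 ng/ml) for a further 6 h. Concentrations tested 2.5–100 μM.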

Data set [12] concerns RAW264.7. The experiment in a line: Inhibition of LPS-induced nitric oxide production in mouse RAW264.7 cells pre-incubated for 20 mins before LPS challenge measured 18 hrs post LPS challenge by Griess method. Type of data set: functional, cell-based. The procedure, abridged:
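RAW264.7 cells at 2 × 10⁵ cells/well, pretreated with test compound, aminoguanidine or vehicle for 20 min, then LPS co-incubation for a further 18 h. Supernatant mixed with Griess reagent (1% sulfanilamide plus 0.1% naphthylethylenediamine). Concentrations tested 2.5–100 μM.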

The target in data set [13] is T2, Prostaglandin G/H synthase 2 (Homo sapiens). The experiment in a line: Inhibition of human recombinant COX2 at 2.5 to 100 uM incubated for 10 mins by enzyme immunoassay. The procedure, abridged:
as §1

Data set [14] concerns RAW264.7. The experiment in a line: Inhibition of LPS-induced COX-2 mRNA expression in mouse RAW264.7 cells at 20 uM pre-incubated for 3 hrs before LPS challenge measured 24 hrs post LPS challenge by RT-PCR. Type of data set: functional. A digest of the protocol:
as §3

A word on the inhibition: it is the change of the read-out against control, counted positive when it falls. By IC50 is commonly meant the concentration that inhibits the measured activity by half.

Activity calls are given as the source filed them. No cut-off for these calls is given here.

Regarding `C[C@]1(O)C[C@@H](O)[C@](O)(CC=O)[C@@H]1C=O`, the Activity entry in data set [1] is given as “Non-toxic”. In addition, the inhibition result in [2], in data set [8] and in data set [9] was “inactive” in each case. The inhibition entry in data set [3] was “Dose-dependent effect”. Moreover, in [4], the IC50 came to 43.3 µM. Further, the outcome in [5] and in data set [6] was inactive. This compound registered an inhibition at 100 µM in data set [7] of 47.6%.

With `CC(=O)Oc1ccccc1C(=O)O`, the inhibition entry in data set [10] was “Active”.

`C[C@@H]1C[C@H]2[C@@H]3CCC4=CC(=O)C=C[C@]4(C)[C@@]3(F)[C@@H](O)C[C@]2(C)[C@@]1(O)C(=O)CO`: the inhibition entry in [11] and in [12] was “Active” throughout.

As for `C[C@]1(O)C[C@@H](O)[C@]2(O)C=CO[C@@H](O[C@H]3O[C@H](CO)[C@@H](O)[C@H](O)[C@H]3O)[C@@H]21`, the inhibition result in data set [2], in [13], in data set [7], in [8] and in [9] was “inactive” throughout. Further, the result in [5] and in data set [6] was inactive.

Take `C[C@]1(OC(=O)/C=C/c2ccccc2)C[C@@H](O)[C@]2(O)C=CO[C@@H](O[C@@H]3O[C@H](CO)[C@@H](O)[C@H](O)[C@H]3O)[C@@H]21` [HARPAGOSIDE]: the Activity entry in [1] is reported as “Non-toxic”. The inhibition entry in data set [2], in [13], in data set [7], in data set [8] and in data set [9] was “inactive” each time. The result in [5] and in data set [6] was inactive.

For `N=C(N)NN`, the inhibition entry in data set [11] and in data set [12] was “Active” in each case.

In the case of `C[C@]1(O)C[C@@H](O)[C@]2(O)C=CO[C@@H](O[C@@H]3O[C@H](CO)[C@@H](O)[C@H](O)[C@H]3O)[C@@H]21` [HARPAGIDE], the Activity result in data set [1] is given as “Non-toxic”.

`Cc1ccc(S(=O)(=O)N[C@@H](Cc2ccccc2)C(=O)CCl)cc1` [TPCK] returned an inhibition at 20 µM in data set [14] of 59.5%.
